Test results from ChEMBL document CHEMBL5500351, “Active site-directed probes targeting dipeptidyl peptidases 8 and 9” (Eur J Med Chem, 2024).
pIC50: −log10 of the molar value.

Key:
[1] = organism: Homo sapiens; experiment: Selectivity index, ratio of IC50 for inhibition of human DPP8 expressed in baculovirus-infected Sf9 cells to IC50 for inhibition of human DPP9
Outline: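 Selectivity is computed as IC50(DPP8)/IC50(DPP9). Each IC50 was measured against recombinant human DPP8 or DPP9 and is the mean of three independent measurements ± standard deviation.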

[2] = target: Dipeptidyl peptidase 4 (Homo sapiens, UniProt P27487); experiment: Inhibition of human DPP4
Dipeptidyl peptidase 4, sequence (P27487 whole entry): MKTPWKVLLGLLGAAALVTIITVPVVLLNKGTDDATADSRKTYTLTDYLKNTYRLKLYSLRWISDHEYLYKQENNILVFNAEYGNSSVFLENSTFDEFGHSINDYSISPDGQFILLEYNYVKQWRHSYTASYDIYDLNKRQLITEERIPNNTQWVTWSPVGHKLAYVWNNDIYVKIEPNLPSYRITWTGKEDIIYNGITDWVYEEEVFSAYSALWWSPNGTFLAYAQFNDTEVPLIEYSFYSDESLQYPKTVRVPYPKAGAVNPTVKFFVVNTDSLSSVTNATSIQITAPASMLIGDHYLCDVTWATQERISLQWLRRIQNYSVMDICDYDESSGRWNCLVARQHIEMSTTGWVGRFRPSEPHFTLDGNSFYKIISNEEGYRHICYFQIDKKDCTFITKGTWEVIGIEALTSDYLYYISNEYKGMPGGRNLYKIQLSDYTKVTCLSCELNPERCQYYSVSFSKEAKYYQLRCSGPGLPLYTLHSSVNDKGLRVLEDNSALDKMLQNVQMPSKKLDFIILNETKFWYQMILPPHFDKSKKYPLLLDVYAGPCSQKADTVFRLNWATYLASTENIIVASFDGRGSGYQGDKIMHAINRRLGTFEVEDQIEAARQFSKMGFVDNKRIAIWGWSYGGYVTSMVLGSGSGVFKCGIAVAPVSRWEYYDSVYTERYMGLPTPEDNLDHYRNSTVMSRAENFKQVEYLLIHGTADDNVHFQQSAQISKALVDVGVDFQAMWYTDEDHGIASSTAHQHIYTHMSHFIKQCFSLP
Outline: (§1)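 IC50 reported as the mean ± standard deviation of three independent determinations against each protease.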

[3] = target: T1, Prolyl endopeptidase FAP (Homo sapiens, UniProt Q12884); experiment: Inhibition of recombinant human FAP; outline: as §1
T1 sequence (Q12884 whole entry): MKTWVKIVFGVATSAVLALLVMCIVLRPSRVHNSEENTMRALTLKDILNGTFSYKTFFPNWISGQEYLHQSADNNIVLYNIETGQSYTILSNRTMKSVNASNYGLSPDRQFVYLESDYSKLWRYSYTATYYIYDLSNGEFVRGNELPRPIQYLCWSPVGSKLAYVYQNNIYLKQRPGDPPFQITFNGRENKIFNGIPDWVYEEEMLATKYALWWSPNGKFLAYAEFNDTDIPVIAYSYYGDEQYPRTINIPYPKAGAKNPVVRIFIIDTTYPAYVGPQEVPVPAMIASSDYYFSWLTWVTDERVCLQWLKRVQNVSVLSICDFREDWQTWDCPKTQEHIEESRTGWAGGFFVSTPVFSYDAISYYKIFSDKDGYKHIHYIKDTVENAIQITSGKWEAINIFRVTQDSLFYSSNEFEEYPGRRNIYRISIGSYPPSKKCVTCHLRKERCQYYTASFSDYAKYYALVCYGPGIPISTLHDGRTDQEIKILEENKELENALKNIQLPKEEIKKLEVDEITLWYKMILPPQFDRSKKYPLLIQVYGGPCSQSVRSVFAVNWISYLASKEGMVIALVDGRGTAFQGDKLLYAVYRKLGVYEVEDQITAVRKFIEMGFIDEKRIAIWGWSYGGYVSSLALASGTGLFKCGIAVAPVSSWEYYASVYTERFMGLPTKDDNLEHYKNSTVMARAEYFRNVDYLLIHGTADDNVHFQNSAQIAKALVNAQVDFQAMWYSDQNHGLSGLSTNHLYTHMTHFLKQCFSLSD

[4] = target: T2, Prolyl endopeptidase (Homo sapiens, UniProt P48147); experiment: Inhibition of recombinant human PREP; outline: as §1
T2 sequence (P48147 whole entry): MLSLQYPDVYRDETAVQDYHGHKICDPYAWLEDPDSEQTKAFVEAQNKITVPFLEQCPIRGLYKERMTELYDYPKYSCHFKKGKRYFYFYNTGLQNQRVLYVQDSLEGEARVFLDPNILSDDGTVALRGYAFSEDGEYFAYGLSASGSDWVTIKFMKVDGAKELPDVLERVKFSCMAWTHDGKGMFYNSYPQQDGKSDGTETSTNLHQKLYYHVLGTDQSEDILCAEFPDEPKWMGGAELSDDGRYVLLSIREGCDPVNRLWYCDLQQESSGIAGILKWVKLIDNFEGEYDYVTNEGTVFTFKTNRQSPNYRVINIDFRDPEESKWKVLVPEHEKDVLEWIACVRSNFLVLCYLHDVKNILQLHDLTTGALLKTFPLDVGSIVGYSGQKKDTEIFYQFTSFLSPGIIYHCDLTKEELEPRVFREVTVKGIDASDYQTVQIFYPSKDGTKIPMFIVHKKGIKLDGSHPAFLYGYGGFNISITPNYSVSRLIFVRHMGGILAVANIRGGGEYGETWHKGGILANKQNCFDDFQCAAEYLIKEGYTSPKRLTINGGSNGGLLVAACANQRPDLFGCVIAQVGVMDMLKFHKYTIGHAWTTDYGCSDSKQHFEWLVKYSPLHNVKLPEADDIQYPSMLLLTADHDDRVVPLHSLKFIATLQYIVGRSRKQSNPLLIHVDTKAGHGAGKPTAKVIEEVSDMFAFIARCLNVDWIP

[5] = target: Dipeptidyl peptidase 2 (Homo sapiens, UniProt Q9UHL4); experiment: Inhibition of recombinant human DPP2; outline: as §1
[6] = organism: Homo sapiens; experiment: Selectivity index, ratio of IC50 for inhibition of human DPP8 expressed in baculovirus using Ala-Pro-7-amino-4-trifluormethylcoumarin as substrate to IC50 for inhibition of human DPP9 expressed in baculovirus using Gly-Pro-AMC as substrate
Outline: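 Ratio of IC50 against recombinant human DPP8 to IC50 against recombinant human DPP9, i.e. IC50(DPP8)/IC50(DPP9). Each IC50 is the mean of 3 independent measurements ± standard deviation.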

Structure (SMILES)	Ratio IC50 [1]	pIC50 [2]	pIC50 [3]	pIC50 [4]	pIC50 [5]	Ratio IC50 [6]
N[C@@H](CC(=O)N1CCN(C(c2ccc(F)cc2)c2ccc(F)cc2)CC1)C(=O)N1Cc2ccccc2C1	4	–	–	–	–	–
O=C(CCCCC1SCC2NC(=O)NC21)NCCOCCNC(=O)NC12CC3CC(CC(NCC(=O)N4Cc5cc(F)c(F)cc5C4)(C3)C1)C2 (stereo unspecified)	–	< 5.00	< 5.00	< 5.00	< 5.30	–
CC(C)[C@H](N)C(=O)N1CCC[C@H]1B(O)O	–	–	–	–	–	3
O=C(CCCCC1SCC2NC(=O)NC21)NCCOCCNC(=O)NC12CC3CC(CC(NCC(=O)N4Cc5ccc(F)cc5C4)(C3)C1)C2 (stereo unspecified)	–	< 5.00	< 5.00	< 5.00	< 5.30	–
O=C(CCCCC1SCC2NC(=O)NC21)NCCOCCOC(=O)NC12CC3CC(CC(NCC(=O)N4Cc5ccc(F)cc5C4)(C3)C1)C2 (stereo unspecified)	–	< 5.00	< 5.00	< 5.00	< 5.30	–
O=C(NC12CC3CC(CC(NCC(=O)N4Cc5ccc(F)cc5C4)(C3)C1)C2)OCCOCCNc1ccc([N+](=O)[O-])c2nonc12	–	6.36	< 5.00	< 5.00	< 5.30	–
O=C(CCCCC1SCC2NC(=O)NC21)NCCOCCOC(=O)NC12CC3CC(CC(NCC(=O)N4Cc5cc(F)c(F)cc5C4)(C3)C1)C2 (stereo unspecified)	–	< 5.00	< 5.00	< 5.00	< 5.30	–
CC[N+]1=C(/C=C/C=C2/N(CCCCCC(=O)NC34CC5CC(CC(NCC(=O)N6Cc7cc(F)c(F)cc7C6)(C5)C3)C4)c3ccc(S(=O)(=O)O)cc3C2(C)C)C(C)(C)c2cc(S(=O)(=O)[O-])ccc21	–	< 5.00	< 5.00	< 5.00	< 5.30	–
O=C(CCCCC1SCC2NC(=O)NC21)NCCOCCOCCNC(=O)NC12CC3CC(CC(NCC(=O)N4Cc5cc(F)c(F)cc5C4)(C3)C1)C2 (stereo unspecified)	–	< 5.00	< 5.00	< 5.00	< 5.30	–
CN(C)c1cccc2c(S(=O)(=O)NCCOCCOC(=O)NC34CC5CC(CC(NCC(=O)N6Cc7ccc(F)cc7C6)(C5)C3)C4)cccc12	–	< 5.00	< 5.00	< 5.00	< 5.30	–
O=C(NC12CC3CC(CC(NCC(=O)N4Cc5cc(F)c(F)cc5C4)(C3)C1)C2)OCCOCCNc1ccc([N+](=O)[O-])c2nonc12	–	5.77	< 5.00	< 5.00	< 5.30	–
CN(C)c1cccc2c(S(=O)(=O)NCCOCCOC(=O)NC34CC5CC(CC(NCC(=O)N6Cc7cc(F)c(F)cc7C6)(C5)C3)C4)cccc12	–	< 5.00	< 5.00	< 5.00	< 5.30	–
O=C(CCCCC1SCC2NC(=O)NC21)NCCOCCOCCNC(=O)NC12CC3CC(CC(NCC(=O)N4Cc5ccc(F)cc5C4)(C3)C1)C2 (stereo unspecified)	–	< 5.00	< 5.00	< 5.00	< 5.30	–
